Results taken from ChEMBL document CHEMBL1649125, “Efficacy of the novel diamidine compound 2,5-Bis(4-amidinophenyl)- furan-bis-O-Methlylamidoxime (Pafuramidine, DB289) against Trypanosoma brucei rhodesiense infection in vervet monkeys after oral administration” (2009).
Calls of active or inactive are those of the source. No cut-off for these calls is given here.

Columns and labels:
[1] = system: Trypanosoma brucei rhodesiense; experiment: Antitrypanosomal activity against Trypanosoma brucei rhodesiense infected in vervet monkey assessed as body weight change at 1 mg/kg, po administered on day 7 post infection for 5 days; format: functional
How it was run: (§1)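 Body weight change is given as percent of the mean preinfection weight (n=3 per group). It was recorded at day 0 p.t., day 28 p.t. and end point. Oral gavage was once daily: 5 days from day 7 p.i., or 10 days from day 28 p.i.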

[2] = system: Trypanosoma brucei rhodesiense; experiment: Antitrypanosomal activity against Trypanosoma brucei rhodesiense infected in vervet monkey assessed as body weight change at 3 mg/kg, po administered on day 7 post infection for 5 days; format: functional; how it was run: as §1
[3] = system: Trypanosoma brucei rhodesiense; experiment: Antitrypanosomal activity against Trypanosoma brucei rhodesiense infected in vervet monkey assessed as body weight change at 10 mg/kg, po administered on day 7 post infection for 5 days; format: functional; how it was run: as §1
[4] = system: Trypanosoma brucei rhodesiense; experiment: Antitrypanosomal activity against Trypanosoma brucei rhodesiense infected in vervet monkey assessed as body weight change at 10 mg/kg, po administered on day 28 post infection for 10 days; format: functional; how it was run: as §1
[5] = system: Trypanosoma brucei rhodesiense; experiment: Antitrypanosomal activity against Trypanosoma brucei rhodesiense infected in vervet monkey 463 assessed as time to detect parasitemia at 1 mg/kg, po administered on day 7 post infection for 5 days; format: functional
How it was run: (§2)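 Parasitemia was monitored from 3 days p.i. in ear-prick or inguinal venous blood. Methods were wet-film microscopy (detection limit 10^5 trypanosomes/ml) and hematocrit centrifugation technique (detection limit 10^3 trypanosomes/ml). Drug was given once daily by oral gavage: 5 days from day 7 p.i., or 10 days from day 28 p.i.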

[6] = system: Trypanosoma brucei rhodesiense; experiment: Antitrypanosomal activity against Trypanosoma brucei rhodesiense infected in vervet monkey 463 assessed as time to detect parasitemia in wet films of blood at 1 mg/kg, po administered on day 7 post infection for 5 days by hematocrit centrifugation technique; format: functional; how it was run: as §2
[7] = system: Trypanosoma brucei rhodesiense; experiment: Antitrypanosomal activity against Trypanosoma brucei rhodesiense infected in vervet monkey 463 assessed as time to detect CSF parasitosis at 1 mg/kg, po administered on day 7 post infection for 5 days measured after 14 to 21 days by microscopy; format: functional, organism-based; set-up: dose 1 mg/kg
How it was run: (§3)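 Trypanosomes and white cells in free-flowing CSF were counted by hemocytometer. Negative CSF was centrifuged and re-examined. Samples still negative were inoculated at 0.2 ml intraperitoneally into two mice each. Drug was given once daily by oral gavage: 5 days from day 7 p.i., or 10 days from day 28 p.i.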

[8] = system: Trypanosoma brucei rhodesiense; experiment: Antitrypanosomal activity against Trypanosoma brucei rhodesiense infected in vervet monkey 484 assessed as time to detect parasitemia at 1 mg/kg, po administered on day 7 post infection for 5 days; format: functional, organism-based; set-up: dose 1 mg/kg; how it was run: as §2
[9] = system: Trypanosoma brucei rhodesiense; experiment: Antitrypanosomal activity against Trypanosoma brucei rhodesiense infected in vervet monkey 485 assessed as time to detect CSF parasitosis at 1 mg/kg, po administered on day 7 post infection for 5 days measured after 7 to 14 days; format: functional; how it was run: as §3
[10] = system: Trypanosoma brucei rhodesiense; experiment: Antitrypanosomal activity against Trypanosoma brucei rhodesiense infected in vervet monkey 482 assessed as time to detect CSF parasitosis at 3 mg/kg, po administered on day 7 post infection for 5 days measured after 14 to 21 days by microscopy; format: functional; how it was run: as §3
[11] = system: Trypanosoma brucei rhodesiense; experiment: Antitrypanosomal activity against Trypanosoma brucei rhodesiense infected in vervet monkey 483 assessed as time to detect parasitemia at 3 mg/kg, po administered on day 7 post infection for 5 days; format: functional; how it was run: as §2
[12] = system: Trypanosoma brucei rhodesiense; experiment: Antitrypanosomal activity against Trypanosoma brucei rhodesiense infected in vervet monkey 483 assessed as time to detect CSF parasitosis at 3 mg/kg, po administered on day 7 post infection for 5 days measured after 14 to 21 days by microscopy; format: functional; how it was run: as §3
[13] = system: Trypanosoma brucei rhodesiense; experiment: Antitrypanosomal activity against Trypanosoma brucei rhodesiense infected in vervet monkey 411 assessed as cure from infection at 3 mg/kg, po administered on day 7 post infection for 5 days; format: functional, organism-based; set-up: dose 3 mg/kg
How it was run: (§4)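 Vervet monkeys (n=3 per group), infected with T. b. rhodesiense KETRI 2537. Dosed by oral gavage with a suspension once daily for 5 consecutive days from day 7 p.i. Cure meant no trypanosomes over 180 days p.t. in blood (wet film, HCT) or CSF (hemocytometer, centrifugation), with mouse subinoculation of negative samples.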

[14] = system: Trypanosoma brucei rhodesiense; experiment: Antitrypanosomal activity against Trypanosoma brucei rhodesiense infected in vervet monkey 454 assessed as cure from infection at 10 mg/kg, po administered on day 7 post infection for 5 days; format: functional, organism-based; set-up: dose 10 mg/kg; how it was run: as §4
[15] = system: Trypanosoma brucei rhodesiense; experiment: Antitrypanosomal activity against Trypanosoma brucei rhodesiense infected in vervet monkey 468 assessed as cure from infection at 10 mg/kg, po administered on day 7 post infection for 5 days; format: functional, organism-based; set-up: dose 10 mg/kg; how it was run: as §4
[16] = system: Trypanosoma brucei rhodesiense; experiment: Antitrypanosomal activity against Trypanosoma brucei rhodesiense infected in vervet monkey 490 assessed as time to detect CSF parasitosis at 10 mg/kg, po administered on day 28 post infection for 10 days measured after 14 to 21 days by microscopy; format: functional; how it was run: as §3
[17] = system: Trypanosoma brucei rhodesiense; experiment: Antitrypanosomal activity against Trypanosoma brucei rhodesiense infected in vervet monkey assessed as body weight change at 10 mg/kg, po administered on day 7 post infection for 5 days measured on day 28 post treatment; format: functional; how it was run: as §1
[18] = system: Trypanosoma brucei rhodesiense; experiment: Antitrypanosomal activity against Trypanosoma brucei rhodesiense infected in vervet monkey assessed as body weight change at 10 mg/kg, po administered on day 14 post infection for 5 days measured on day 28 post treatment; format: functional
[19] = system: Trypanosoma brucei rhodesiense; experiment: Antitrypanosomal activity against Trypanosoma brucei rhodesiense infected in vervet monkey assessed as body weight change at 10 mg/kg, po administered on day 28 post infection for 10 days measured on day 28 post treatment; format: functional; how it was run: as §1
[20] = system: Trypanosoma brucei rhodesiense; experiment: Antitrypanosomal activity against Trypanosoma brucei rhodesiense infected in vervet monkey assessed as change in packed cell volume at 10 mg/kg, po administered on day 7 post infection for 5 days; format: functional
How it was run: (§5)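 Vervet monkeys, three per group, were infected intravenously with T. b. rhodesiense KETRI 2537. From day 7 p.i., a drug suspension was given by oral gavage once daily for 5 consecutive days. Packed cell volume was expressed as % change from the group's mean preinfection value. PCV was read at day 0 p.t., day 28 p.t. and endpoint, with follow-up to 180 days p.t.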

[21] = system: Trypanosoma brucei rhodesiense; experiment: Antitrypanosomal activity against Trypanosoma brucei rhodesiense infected in vervet monkey assessed as change in packed cell volume at 10 mg/kg, po administered on day 14 post infection for 5 days; format: functional
[22] = system: Trypanosoma brucei rhodesiense; experiment: Antitrypanosomal activity against Trypanosoma brucei rhodesiense infected in vervet monkey assessed as change in packed cell volume at 10 mg/kg, po administered on day 28 post infection for 10 days; format: functional
How it was run: (§6)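 Three vervet monkeys were infected intravenously with T. b. rhodesiense KETRI 2537 and treated in late-stage disease. From day 28 p.i., a drug suspension was given by oral gavage once daily for 10 consecutive days. PCV was reported as % change from the mean preinfection value at day 0 p.t., day 28 p.t. and endpoint. Monitoring continued up to 180 days p.t.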

[23] = system: Trypanosoma brucei rhodesiense; experiment: Antitrypanosomal activity against Trypanosoma brucei rhodesiense infected in vervet monkey assessed as change in packed cell volume at 1 mg/kg, po administered on day 7 post infection for 5 days measured on day 28 post treatment; format: functional; how it was run: as §5
[24] = system: Trypanosoma brucei rhodesiense; experiment: Antitrypanosomal activity against Trypanosoma brucei rhodesiense infected in vervet monkey assessed as change in packed cell volume at 3 mg/kg, po administered on day 7 post infection for 5 days measured on day 28 post treatment; format: functional; how it was run: as §5
[25] = system: Trypanosoma brucei rhodesiense; experiment: Antitrypanosomal activity against Trypanosoma brucei rhodesiense infected in vervet monkey assessed as change in packed cell volume at 10 mg/kg, po administered on day 28 post infection for 10 days measured on day 28 post treatment; format: functional; how it was run: as §6
[26] = system: Trypanosoma brucei rhodesiense; experiment: Antimicrobial activity against Trypanosoma brucei rhodesiense infected in vervet monkeys assessed as cure from infection at 10 mg/kg, po administered for 10 days

CONC(=N)c1ccc(-c2ccc(-c3ccc(C(=N)NOC)cc3)o2)cc1 [PAFURAMIDINE]
Activity [1]: -2.2% | Activity [2]: -5% | Activity [3]: -6.3% | Activity [4]: -10.5% | Time [5]: 7 days | Time [6]: 9 days | Time [7]: inactive | Time [8]: inactive | Time [9]: 14 days | Time [10]: 21 days | Time [11]: 69 days | Time [12]: 55 days | Time [13]: Active | Time [14]: Active | Time [15]: Active | Time [16]: 42 days | Activity [17]: 0% | Activity [18]: -5.2% | Activity [19]: -8.1% | Activity [20]: -5.8% | Activity [21]: -25.8% | Activity [22]: -41.3% | Activity [23]: -17% | Activity [24]: -2.9% | Activity [25]: -9.1% | Activity [26]: inactive
